Bioassay records from PubChem BioAssay.
In the library only some 2% were active in any assay of this set; here they are far more common.
HCV core dimer: inhibitors of HCV core protein dimerization, primary screen, biochemical, TR-FRET, high-throughput; inhibition, % at 5 µM; 300,000 compounds, 0.33% hits; TR-FRET GST/Flag-core106 dimerization, 1536-well; AID 1899, 2009;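 active = inhibition above the mean of all tested compounds plus 3 SD, set per screening campaign, cut at about 45% in these data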
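test system = GST/Flag-tagged HCV core106 proteins | probe or stimulus = Eu donor and XL665 acceptor anti-tag antibodies | times = compound-protein-antibody incubation 4 h at 22.5 °C | signal = TR-FRET, excitation 340 nm, emission 617 and 671 nm | measure = percent inhibition of core106 dimerization signal | controls = wells lacking GST-core106 and wells with excess unlabelled core106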
PABP1 MLLE inh: inhibitors of PABP1 MLLE–PAM2 peptide binding, primary screen, biochemical, fluorescence polarization, FITC-PAM2, GST-MLLE | inhibition, % at 20 µM | 360,000 compounds, 0.36% hits | Polyadenylate-binding protein 1 (Homo sapiens), P11940; in the data active = inhibition above about 35%, passing the limit was not always enough;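 note: plate controls were DMSO wells with GST-MLLE for no effect and wells lacking GST-MLLE protein for full effect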
Target sequence (P11940 whole entry, looked up): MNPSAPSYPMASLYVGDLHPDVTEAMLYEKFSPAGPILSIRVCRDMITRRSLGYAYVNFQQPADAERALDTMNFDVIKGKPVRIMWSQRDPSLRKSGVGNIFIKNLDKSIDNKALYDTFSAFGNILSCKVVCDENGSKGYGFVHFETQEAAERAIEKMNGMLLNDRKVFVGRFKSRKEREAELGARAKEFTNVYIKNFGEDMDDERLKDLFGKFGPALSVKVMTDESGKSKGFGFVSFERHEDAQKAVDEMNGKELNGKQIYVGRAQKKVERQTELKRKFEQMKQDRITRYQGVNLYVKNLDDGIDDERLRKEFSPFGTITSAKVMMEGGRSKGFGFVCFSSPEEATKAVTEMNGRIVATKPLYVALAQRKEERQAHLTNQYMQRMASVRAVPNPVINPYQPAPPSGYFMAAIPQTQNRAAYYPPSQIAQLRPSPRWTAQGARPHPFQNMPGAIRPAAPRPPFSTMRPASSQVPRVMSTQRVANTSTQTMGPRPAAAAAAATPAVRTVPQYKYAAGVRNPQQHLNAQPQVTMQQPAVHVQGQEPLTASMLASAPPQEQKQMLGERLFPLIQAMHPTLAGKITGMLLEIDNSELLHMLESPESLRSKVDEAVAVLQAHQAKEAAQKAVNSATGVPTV
DNA FID counter-1: compounds displacing fluorescent DNA intercalator, primary screen, artefact control for HCV NS3 helicase inhibitor project, biochemical, FID fluorescence. DNA fluorescent intercalator displacement. inhibition, % at 7.9 µM. 290,000 compounds, 0.17% hits. AID 1845, 2009; in the data active = inhibition above about 37%;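 note: 0% = vehicle and 100% = reference compound; higher means more ethidium bromide displaced from hairpin DNA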
PABP FP inh: PABP poly(A) RNA binding inhibitors, primary screen, biochemical, fluorescence polarization, uHTS. inhibition, % at 35 µM. Polyadenylate-binding protein 1 (Homo sapiens), P11940. 290,000 compounds, 1% hits;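 note: calls also rest on retests at 20 µM and on dose response follow-up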
HCV NS3 hel inh: inhibitors of HCV NS3 helicase, primary screen, biochemical, Cy5 molecular beacon fluorescence; Hepatitis C virus NS3 helicase; NS3 helicase DNA unwinding; inhibition, % at 10.9 µM; 290,000 compounds, 0.56% hits; AID 1800, 2009;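 active = inhibition above the mean of all tested compounds plus 3 SD, set per campaign, cut at about 35% in these data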;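 note: 0% = DMSO wells and 100% = thioflavine S control wells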
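Material: hepatitis C virus NS3 helicase domain fragment enzyme; measured by: Cy5 fluorescence, 0 and 60 min reads; control set: DMSO and thioflavine S; incubation: 60 min unwinding reaction at 25 °C after ATP addition; read-out basis: % inhibition from 60/0 min fluorescence ratio, DMSO 0%, thioflavine S 100%; repeats: singlicate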
eIF4H FP inh: human eIF4H binding inhibitors, primary screen, translation initiation inhibitor project, biochemical, uHTS, fluorescence polarization | inhibition, % at 35 µM | 290,000 compounds, 0.94% hits | eIF4H fluorescence polarization binding assay | Eukaryotic translation initiation factor 4H (Homo sapiens), Q15056;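 note: calls also rest on retests at 20 µM and on dose response follow-up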
NS3 helicase cf: HCV NS3 helicase inhibitors, retest, confirmation, biochemical, Cy5 molecular beacon fluorescence, triplicate | 1,600 compounds, 31% hits | AID 1943, 2009 | shares compounds with HCV NS3 hel inh | inhibition, % at 10.9 µM | NS3 helicase DNA unwinding;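 active = inhibition above the mean of all tested compounds plus 3 SD, cutoff set per campaign, cut at about 36% in these data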
DNA FID counter-2: compounds displacing fluorescent DNA intercalator, artefact control for HCV NS3 helicase inhibitor project, biochemical, FID fluorescence, triplicate. shares compounds with HCV NS3 hel inh. DNA fluorescent intercalator displacement. inhibition, % at 7.9 µM. 1,600 compounds, 4% hits; in the data active = inhibition above about 37%;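 note: 0% = vehicle and 100% = reference compound; higher means more displacement of ethidium bromide from the DNA hairpin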
FID counter DR: compounds displacing fluorescent intercalator from DNA, dose response, counter-screen for HCV NS3 helicase inhibitor project, biochemical, fluorescence | fluorescent intercalator displacement from DNA | shares compounds with HCV NS3 hel inh | IC50, µM | 120 tested, under 10 active
Numbers without * were called inactive; ? = inconclusive; . = no result shown. Unless noted, the rule behind the calls is not given here.

SMILES	HCV core dimer	PABP1 MLLE inh	DNA FID counter-1	PABP FP inh	HCV NS3 hel inh	eIF4H FP inh	NS3 helicase cf	DNA FID counter-2	others
CCCCC1=CC2=C(c3ccco3)C(=O)C(C)(OC(=O)c3ccc(OC)cc3)C(=O)C2=CN1Cc1ccc(OC)cc1 (stereo unspecified)	.	.	.	16	.	31	.	.
CCCc1nc2sc3ccccc3c(=O)c2c(=O)n1Cc1ccc(OC)cc1	16	-6	-6	11	-8	-1	.	.
CC12CCCCC1NS(=O)(=O)OC2 (stereo unspecified)	13	-6	-8	8	41*	3	-17	10
COc1ccc(NC(=O)/C(C#N)=C/c2ccc(-c3ccccc3C(=O)O)o2)cc1	-3	4	-27	15	14	6	.	.
Nc1c(/C=C2/C=CC(=O)C(O)=C2)c(=O)nc2sc(CC(=O)N3CCOCC3)nn12	.	-40	.	.	.	.	.	.
Oc1ccc2ccccc2c1C=Nc1ccccc1Br	-1	-87	2	5	-2	-4	.	.
COc1ccc(NC(=O)c2c[nH]n3c(=O)cc(C4CCN(C(=O)OC(C)(C)C)CC4)nc23)cc1Cl	22	8	-22	-10	36*	3	52*	-28
Cc1ccc(S(=O)(=O)NCCc2nnc3ccc(N4CCOCC4)nn23)cc1	.	-6	.	.	.	.	.	.
Cc1nc([N+](=O)[O-])cn1CC(O)c1ccc(-c2ccccc2)cc1 (stereo unspecified)	3	-3	-8	8	45*	-9	-6	0
COc1cccc(/C=N/NC(=O)c2oc3nc(-c4ccccc4)cc(-c4ccco4)c3c2N)c1	13	-61	-19	?	39*	?	2	-27
O=P(OCC1CC1)(c1ccccc1)c1ccccc1	0	3	-11	122*	-12	-2	.	.
O=C(N/N=C1/CC2CCC1C2)c1cc2ccccc2cc1O (stereo unspecified)	3	3	-15	8	49*	3	1	-8
Cc1cc(C)c(NC(=O)c2ccc(CNS(=O)(=O)c3cc(C(F)(F)F)ccc3Cl)cc2)c(C)c1	15	4	-23	-3	36*	-4	-4	-14
CC1(C(=O)Nc2ccc3ccccc3c2)CCC(=O)N1CCOc1ccccc1 (stereo unspecified)	.	-4	.	.	.	.	.	.
O=C(CSc1ncn(-c2ccccc2)n1)Nc1nc2ccccc2s1	2	31	-2	1	-6	-9	.	.
N#C/C(=C(\O)c1cc(Cl)sc1Cl)c1nc2ccccc2[nH]1	-12	-16	-6	5	43*	0	-6	-3
O=C(NC(=S)NNS(=O)(=O)c1ccccc1)c1cccnc1	3	48*	10	3	-1	24	.	.
O=C1CSC(=S)N1/N=C/C=C/c1ccccc1	53*	19	-41	2	39*	20	7	10
CC(=O)Nc1ccc(S(=O)(=O)NNC(=O)COc2ccc(Cl)cc2Cl)cc1	-1	6	-4	9	37*	-2	11	4
O=C1NC(c2ccccc2)=C(c2nc3ccccc3s2)C(c2ccccc2)N1 (stereo unspecified)	8	6	-26	-6	39*	-8	-5	-13
Cc1cc(N2C(=O)C(=O)/C(=C(/O)c3ccc(F)cc3)C2c2cccc(Br)c2)no1 (stereo unspecified)	0	6	-37	-5	38*	1	64*	-20
C=CCC1(CC=C)CC(Cc2cnccn2)N(C(=O)OC(C)(C)C)C1 (stereo unspecified)	.	-18	.	.	.	.	.	.
CC1(C(=O)NS(=O)(=O)c2ccc(C#N)cc2)CCN1C(=O)Cc1ccccc1Cl (stereo unspecified)	.	7	.	.	.	.	.	.
